The text below walks through data of ChEMBL document CHEMBL3112519, “Degrasyn-like symmetrical compounds: possible therapeutic agents for multiple myeloma (MM-I)” (Bioorg Med Chem, 2014).

Calls of active or inactive are those of the source. The calls are words filed in the database; no cut-off is given here.

Sequence of Tyrosine-protein kinase JAK2 (Homo sapiens) (O60674 whole entry): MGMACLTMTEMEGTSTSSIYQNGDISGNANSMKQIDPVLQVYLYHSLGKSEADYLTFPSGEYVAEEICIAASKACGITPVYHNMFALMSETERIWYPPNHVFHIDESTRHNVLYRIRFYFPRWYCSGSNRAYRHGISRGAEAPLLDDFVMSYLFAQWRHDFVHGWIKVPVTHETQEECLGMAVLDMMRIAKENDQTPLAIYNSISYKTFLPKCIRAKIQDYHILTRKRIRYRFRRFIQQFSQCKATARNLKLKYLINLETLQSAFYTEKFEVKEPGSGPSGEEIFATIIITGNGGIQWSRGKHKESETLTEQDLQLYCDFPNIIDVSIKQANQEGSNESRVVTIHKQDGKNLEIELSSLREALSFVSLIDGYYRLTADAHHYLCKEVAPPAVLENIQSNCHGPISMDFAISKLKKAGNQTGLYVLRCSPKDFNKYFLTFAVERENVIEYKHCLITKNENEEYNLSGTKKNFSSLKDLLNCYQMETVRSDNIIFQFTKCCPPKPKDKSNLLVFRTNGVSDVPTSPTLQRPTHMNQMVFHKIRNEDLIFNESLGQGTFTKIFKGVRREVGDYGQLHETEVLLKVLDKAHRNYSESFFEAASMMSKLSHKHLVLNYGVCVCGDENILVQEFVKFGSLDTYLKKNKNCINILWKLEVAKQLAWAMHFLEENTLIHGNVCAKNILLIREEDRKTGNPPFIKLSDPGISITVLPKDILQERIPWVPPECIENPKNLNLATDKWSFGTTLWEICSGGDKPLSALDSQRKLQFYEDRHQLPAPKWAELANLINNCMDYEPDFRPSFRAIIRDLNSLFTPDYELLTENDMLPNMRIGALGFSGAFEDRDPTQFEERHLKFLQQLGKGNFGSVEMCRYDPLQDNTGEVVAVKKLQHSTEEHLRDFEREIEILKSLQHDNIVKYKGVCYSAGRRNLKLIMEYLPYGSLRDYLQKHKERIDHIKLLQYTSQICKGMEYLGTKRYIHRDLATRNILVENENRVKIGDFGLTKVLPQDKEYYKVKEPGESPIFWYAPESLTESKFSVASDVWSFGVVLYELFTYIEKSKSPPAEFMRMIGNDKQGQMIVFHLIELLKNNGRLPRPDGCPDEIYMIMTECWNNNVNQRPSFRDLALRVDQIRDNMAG

The target of the first experiment is T1, Ubiquitin carboxyl-terminal hydrolase 9X (Homo sapiens, UniProt Q93008). Description: Inhibition of Usp9x in human Z138 cells using HA-Ub vinyl-sulfone as substrate at 1.25 to 5 uM after 4 hrs by immunoblotting analysis. It is filed as cell-based.
T1 sequence (Q93008 whole entry): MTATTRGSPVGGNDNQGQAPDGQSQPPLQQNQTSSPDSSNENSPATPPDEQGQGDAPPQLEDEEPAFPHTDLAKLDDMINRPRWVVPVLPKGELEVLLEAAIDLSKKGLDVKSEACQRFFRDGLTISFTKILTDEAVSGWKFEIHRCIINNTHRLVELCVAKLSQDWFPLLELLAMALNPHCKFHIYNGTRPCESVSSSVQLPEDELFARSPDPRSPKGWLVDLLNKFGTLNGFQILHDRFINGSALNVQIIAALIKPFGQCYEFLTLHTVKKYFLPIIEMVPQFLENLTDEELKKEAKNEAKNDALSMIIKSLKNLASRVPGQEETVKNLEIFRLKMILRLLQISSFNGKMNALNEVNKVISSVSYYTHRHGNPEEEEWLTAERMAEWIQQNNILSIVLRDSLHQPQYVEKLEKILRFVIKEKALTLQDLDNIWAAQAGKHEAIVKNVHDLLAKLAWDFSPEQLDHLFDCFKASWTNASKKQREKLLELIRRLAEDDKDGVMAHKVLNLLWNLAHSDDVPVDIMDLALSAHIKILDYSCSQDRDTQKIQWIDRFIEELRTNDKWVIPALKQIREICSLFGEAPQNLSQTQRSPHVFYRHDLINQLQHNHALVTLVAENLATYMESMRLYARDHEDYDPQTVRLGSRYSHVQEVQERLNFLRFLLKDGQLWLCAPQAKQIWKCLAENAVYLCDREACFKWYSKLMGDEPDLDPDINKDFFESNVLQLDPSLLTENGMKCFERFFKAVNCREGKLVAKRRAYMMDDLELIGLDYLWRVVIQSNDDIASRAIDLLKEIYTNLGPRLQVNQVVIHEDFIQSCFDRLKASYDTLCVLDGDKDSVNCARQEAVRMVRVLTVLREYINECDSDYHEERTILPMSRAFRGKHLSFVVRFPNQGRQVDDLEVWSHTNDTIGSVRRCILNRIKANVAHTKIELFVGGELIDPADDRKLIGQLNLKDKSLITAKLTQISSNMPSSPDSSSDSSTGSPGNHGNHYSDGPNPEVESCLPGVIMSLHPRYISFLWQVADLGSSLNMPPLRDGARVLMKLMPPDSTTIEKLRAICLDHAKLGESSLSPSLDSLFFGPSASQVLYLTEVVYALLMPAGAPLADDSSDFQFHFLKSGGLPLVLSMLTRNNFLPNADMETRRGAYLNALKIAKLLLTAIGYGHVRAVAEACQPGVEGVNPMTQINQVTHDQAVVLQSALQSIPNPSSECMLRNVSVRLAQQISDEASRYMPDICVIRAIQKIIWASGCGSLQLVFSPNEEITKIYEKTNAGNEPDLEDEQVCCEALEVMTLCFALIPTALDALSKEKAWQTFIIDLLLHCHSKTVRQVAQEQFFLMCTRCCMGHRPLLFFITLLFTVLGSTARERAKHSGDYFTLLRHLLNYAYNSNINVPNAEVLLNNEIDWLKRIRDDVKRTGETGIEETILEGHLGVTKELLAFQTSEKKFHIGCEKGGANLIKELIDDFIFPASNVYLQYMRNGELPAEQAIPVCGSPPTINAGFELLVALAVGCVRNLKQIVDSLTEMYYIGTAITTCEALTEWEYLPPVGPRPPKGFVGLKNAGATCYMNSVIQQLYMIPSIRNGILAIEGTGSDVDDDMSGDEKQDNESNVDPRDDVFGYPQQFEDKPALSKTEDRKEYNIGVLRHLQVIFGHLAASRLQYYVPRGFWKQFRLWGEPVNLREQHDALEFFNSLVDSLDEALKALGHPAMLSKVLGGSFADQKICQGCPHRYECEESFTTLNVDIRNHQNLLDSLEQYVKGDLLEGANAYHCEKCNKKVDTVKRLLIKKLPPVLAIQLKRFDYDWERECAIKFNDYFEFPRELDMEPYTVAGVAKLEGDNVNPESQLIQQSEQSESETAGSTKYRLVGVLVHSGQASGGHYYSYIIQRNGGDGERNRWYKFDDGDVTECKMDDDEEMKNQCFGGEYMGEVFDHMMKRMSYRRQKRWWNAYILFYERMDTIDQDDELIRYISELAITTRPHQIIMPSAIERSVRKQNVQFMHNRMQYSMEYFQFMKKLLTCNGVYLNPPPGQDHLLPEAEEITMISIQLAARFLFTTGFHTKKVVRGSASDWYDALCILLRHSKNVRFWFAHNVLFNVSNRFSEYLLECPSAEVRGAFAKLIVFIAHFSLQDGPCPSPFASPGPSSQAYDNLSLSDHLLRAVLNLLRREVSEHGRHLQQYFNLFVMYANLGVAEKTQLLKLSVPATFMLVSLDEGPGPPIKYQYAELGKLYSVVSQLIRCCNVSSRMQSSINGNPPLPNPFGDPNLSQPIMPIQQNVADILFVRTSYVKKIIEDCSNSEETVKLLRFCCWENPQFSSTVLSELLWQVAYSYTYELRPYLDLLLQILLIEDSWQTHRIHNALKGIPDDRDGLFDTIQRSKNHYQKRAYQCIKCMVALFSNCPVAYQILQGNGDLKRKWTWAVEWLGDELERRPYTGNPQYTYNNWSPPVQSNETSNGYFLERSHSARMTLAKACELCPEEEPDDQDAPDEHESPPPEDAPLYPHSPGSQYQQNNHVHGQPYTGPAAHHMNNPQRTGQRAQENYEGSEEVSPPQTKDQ
Settings: not given
(In western blotting, separated proteins are transferred to a membrane and probed.)
With `CCC[C@H](NC(=O)/C(C#N)=C/c1cccc(Br)n1)c1ccccc1`, the inhibition – broadly, the share of the control response that was lost under treatment – was “Active”.

The target of a further experiment is T1, Ubiquitin carboxyl-terminal hydrolase 9X. Description: Inhibition of human recombinant N-terminal His6-Smt3-fusion-tagged Usp9x catalytic domain expressed in Escherichia coli using Ub-AMC as substrate incubated for 30 mins prior to substrate addition by fluorescence assay.
Settings: not given
As for `CCC[C@H](NC(=O)/C(C#N)=C/c1cccc(Br)n1)c1ccccc1`, the IC50 (usually the midpoint of a concentration-inhibition curve) was found to be 5.9 µM.

Another experiment addresses Tyrosine-protein kinase JAK2 (Homo sapiens) (UniProt O60674). The experiment is described as follows: Inhibition of human JAK2 kinase at 10000 nM.
Settings: not given
Take `N#C/C(=C/c1cccc(Br)n1)C(=O)NCc1cccc(CNC(=O)/C(C#N)=C\c2cccc(Br)n2)c1`: the inhibition result is “inactive”.

In the next experiment the target is Mast/stem cell growth factor receptor Kit (Homo sapiens) (UniProt P10721). The experiment is described as follows: Inhibition of human c-kit kinase at 10000 nM.
Sequence of Mast/stem cell growth factor receptor Kit (Homo sapiens) (P10721 whole entry): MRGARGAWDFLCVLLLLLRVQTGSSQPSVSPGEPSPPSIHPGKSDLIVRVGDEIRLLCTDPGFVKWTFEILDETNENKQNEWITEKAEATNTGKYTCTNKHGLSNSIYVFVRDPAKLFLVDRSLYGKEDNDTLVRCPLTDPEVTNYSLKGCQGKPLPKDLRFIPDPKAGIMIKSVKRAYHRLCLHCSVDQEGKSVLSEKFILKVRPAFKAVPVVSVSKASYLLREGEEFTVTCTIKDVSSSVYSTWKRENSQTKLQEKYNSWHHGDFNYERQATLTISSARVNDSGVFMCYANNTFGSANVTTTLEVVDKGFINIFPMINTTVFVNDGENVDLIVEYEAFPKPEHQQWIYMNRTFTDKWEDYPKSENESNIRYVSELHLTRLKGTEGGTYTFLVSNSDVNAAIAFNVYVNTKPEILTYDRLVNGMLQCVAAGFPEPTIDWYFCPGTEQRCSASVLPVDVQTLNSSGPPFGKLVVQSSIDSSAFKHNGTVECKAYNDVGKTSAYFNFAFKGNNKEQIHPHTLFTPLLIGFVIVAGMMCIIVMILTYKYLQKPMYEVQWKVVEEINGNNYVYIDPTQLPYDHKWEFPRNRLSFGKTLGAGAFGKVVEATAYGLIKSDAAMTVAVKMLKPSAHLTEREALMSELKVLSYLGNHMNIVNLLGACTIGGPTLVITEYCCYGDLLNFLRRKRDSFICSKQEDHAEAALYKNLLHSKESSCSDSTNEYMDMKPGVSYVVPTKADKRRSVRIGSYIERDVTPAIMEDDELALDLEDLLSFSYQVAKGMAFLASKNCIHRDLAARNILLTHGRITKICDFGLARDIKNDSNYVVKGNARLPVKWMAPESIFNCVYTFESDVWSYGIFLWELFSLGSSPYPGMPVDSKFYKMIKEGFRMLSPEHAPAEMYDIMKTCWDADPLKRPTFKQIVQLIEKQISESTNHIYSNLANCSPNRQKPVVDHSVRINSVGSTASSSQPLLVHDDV
Settings: not given
For `N#C/C(=C/c1cccc(Br)n1)C(=O)NCc1cccc(CNC(=O)/C(C#N)=C\c2cccc(Br)n2)c1`, the inhibition entry was “inactive”.

Another experiment is filed under the species Homo sapiens. The experiment is described as follows: Inhibition of human Bcr-Abl kinase at 10000 nM.
Settings: not given
As to `N#C/C(=C/c1cccc(Br)n1)C(=O)NCc1cccc(CNC(=O)/C(C#N)=C\c2cccc(Br)n2)c1`, the inhibition result is “inactive”.

Tested on in a further experiment: not listed separately
Description: Cytotoxicity against human Mino cells after 72 hrs by MTT assay.
Settings: not given
It is filed as functional, cell-based. In outline: (§1)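 Cells were grown in RPMI 1640 with 10% heat-inactivated FBS and 2 mM glutamine. Non-adherent cells were seeded at 20,000 per well and adherent cells at 5,000. Compounds were serially diluted in medium from a final top concentration of 10 μM (DMSO ≤0.1%), with vehicle controls, and incubated at 37 °C for 72 h. MTT was added for 2 h, then SDS/DMF lysis (pH 4.7) for 6 h, and OD570 was read. IC50 was taken from the concentration range.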
A general note: Formazan colour is commonly taken as a measure of viable cells.
For the compound `N#C/C(=C/c1cccc(Br)n1)C(=O)NCc1cccc(CNC(=O)/C(C#N)=C\c2cccc(Br)n2)c1`, the half-inhibitory concentration (IC50) was determined as 0.2 µM.

Consider `C[C@H](NC(=O)/C(C#N)=C/c1cccc(/C=C(\C#N)C(=O)N[C@@H](C)c2ccccc2)c1)c1ccccc1`, for which the midpoint of inhibition, the IC50, lay at 0.4 µM.

For `CCC[C@H](NC(=O)/C(C#N)=C/c1cccc(Br)n1)c1ccccc1`, the IC50 was 0.8 µM.

Another experiment has as its system K562. The experiment is described as follows: Cytotoxicity against human K562 cells after 72 hrs by MTT assay. The class given is functional, cell-based. To be noted: K562, 72 h. An outline of the steps:
as §1
In the case of `N#C/C(=C/c1cccc(Br)n1)C(=O)NCc1cccc(CNC(=O)/C(C#N)=C\c2cccc(Br)n2)c1`, inhibition was half-maximal at 0.4 µM (IC50).

Regarding `C[C@H](NC(=O)/C(C#N)=C/c1cccc(/C=C(\C#N)C(=O)N[C@@H](C)c2ccccc2)c1)c1ccccc1`, the IC50 came to 0.6 µM.

Take `CCC[C@H](NC(=O)/C(C#N)=C/c1cccc(Br)n1)c1ccccc1`: the IC50 was determined as 2.4 µM.

The next experiment deals with A-375. Description: Cytotoxicity against human A375 cells after 72 hrs by MTT assay. The class given is functional, cell-based. The following applies: A-375, 72 h. In outline:
as §1
`N#C/C(=C/c1cccc(Br)n1)C(=O)NCc1cccc(CNC(=O)/C(C#N)=C\c2cccc(Br)n2)c1` had an IC50 of 0.6 µM.

The compound `C[C@H](NC(=O)/C(C#N)=C/c1cccc(/C=C(\C#N)C(=O)N[C@@H](C)c2ccccc2)c1)c1ccccc1` returned a concentration for half-maximal inhibition (IC50) of 0.8 µM.

`CCC[C@H](NC(=O)/C(C#N)=C/c1cccc(Br)n1)c1ccccc1` came in with an IC50 of 1.7 µM.

Tested on in another experiment: not listed separately
Description: Cytotoxicity against human MM1S cells after 72 hrs by MTT assay. The following applies: MM1.S. It is filed as functional, cell-based. In outline: as §1
As to `N#C/C(=C/c1cccc(Br)n1)C(=O)NCc1cccc(CNC(=O)/C(C#N)=C\c2cccc(Br)n2)c1`, inhibition was half-maximal at 0.24 µM (IC50).

For `CC[C@H](NC(=O)/C(C#N)=C/c1cccc(/C=C(\C#N)C(=O)N[C@@H](CC)c2ccccc2)c1)c1ccccc1`, the IC50 turned out to be 0.8 µM.

In the case of `N#C/C(=C\c1cccc(/C=C(\C#N)C(=O)N[C@@H](Cc2ccccc2)c2ccccc2)c1)C(=O)N[C@@H](Cc1ccccc1)c1ccccc1`, the IC50 was 0.62 µM.

In turn, `N#C/C(=C/c1ccc2[nH]ccc2c1)C(=O)NCc1cccc(CNC(=O)/C(C#N)=C\c2ccc3[nH]ccc3c2)c1` returned an IC50 greater than 5 µM.

`COc1cccc(/C=C(/C#N)C(=O)NCc2cccc(CNC(=O)/C(C#N)=C\c3cccc(OC)n3)c2)n1` came in with an IC50 greater than 5 µM.

Take `N#C/C(=C/c1csc2ccccc12)C(=O)NCc1cccc(CNC(=O)/C(C#N)=C\c2csc3ccccc23)c1`: the concentration for half-maximal inhibition (IC50) is greater than 5 µM.

The compound `N#C/C(=C\c1cccc(/C=C(\C#N)C(=O)N[C@@H](CO)c2ccccc2)c1)C(=O)N[C@@H](CO)c1ccccc1` gave an IC50 greater than 2 µM.

For `C[C@H](NC(=O)/C(C#N)=C/c1cc(/C=C(\C#N)C(=O)N[C@@H](C)c2ccccc2)cc(/C=C(\C#N)C(=O)N[C@@H](C)c2ccccc2)c1)c1ccccc1`, the concentration for half-maximal inhibition (IC50) came to 0.7 µM.

In turn, `N#C/C(=C/c1ccc(-c2cccs2)s1)C(=O)NCc1cccc(CNC(=O)/C(C#N)=C\c2ccc(-c3cccs3)s2)c1` gave an IC50 greater than 5 µM.

`N#C/C(=C/c1cnc[nH]1)C(=O)NCc1cccc(CNC(=O)/C(C#N)=C\c2cnc[nH]2)c1` yielded an IC50 greater than 5 µM.

Consider `N#C/C(=C/c1ccc(N2CCCCC2)cc1)C(=O)NCc1cccc(CNC(=O)/C(C#N)=C\c2ccc(N3CCCCC3)cc2)c1`, for which the half-maximal inhibitory concentration (IC50) was greater than 5 µM.

`C[C@H](NC(=O)/C(C#N)=C/c1ccc(/C=C(\C#N)C(=O)N[C@@H](C)c2ccccc2Cl)cc1)c1ccccc1Cl` returned a 50% inhibitory concentration (IC50) greater than 5 µM.

`C[C@H](NC(=O)/C(C#N)=C/c1cccc(/C=C(\C#N)C(=O)N[C@@H](C)c2ccccc2)c1)c1ccccc1` displayed an IC50 of 0.4 µM.

`COc1ccc(/C=C(/C#N)C(=O)NCc2cccc(CNC(=O)/C(C#N)=C\c3ccc(OC)c(OC)c3)c2)cc1OC` returned an IC50 of 2 µM.

Compound `N#C/C(=C/c1cc(-c2ccccc2)cs1)C(=O)NCc1cccc(CNC(=O)/C(C#N)=C\c2cc(-c3ccccc3)cs2)c1` registered an IC50 greater than 5 µM.

In turn, `N#C/C(=C\c1ccc(/C=C(\C#N)C(=O)N[C@@H](CO)c2ccccc2)cc1)C(=O)N[C@@H](CO)c1ccccc1` came in with an IC50 of 2 µM.

With `N#C/C(=C/c1cc(Cl)c(Cl)cn1)C(=O)NCc1cccc(CNC(=O)/C(C#N)=C\c2cc(Cl)c(Cl)cn2)c1`, the IC50 was 1.25 µM.

With `N#C/C(=C/c1ccc(O)c(Br)c1)C(=O)NCc1cccc(CNC(=O)/C(C#N)=C\c2ccc(O)c(Br)c2)c1`, the IC50 is greater than 10 µM.

Compound `CCC[C@H](NC(=O)/C(C#N)=C/c1cccc(Br)n1)c1ccccc1` displayed a half-inhibitory concentration (IC50) of 1.2 µM.

`COc1ccc([C@H](C)NC(=O)/C(C#N)=C/c2cccc(/C=C(\C#N)C(=O)N[C@@H](C)c3ccc(OC)cc3)c2)cc1` had an IC50 of 1 µM.

Compound `CCC[C@H](NC(=O)/C(C#N)=C/c1cccc(/C=C(\C#N)C(=O)N[C@@H](CCC)c2ccccc2)c1)c1ccccc1` showed an IC50 of 0.6 µM.

`N#C/C(=C/c1ccc([N+](=O)[O-])c(O)c1)C(=O)NCc1cccc(CNC(=O)/C(C#N)=C\c2ccc([N+](=O)[O-])c(O)c2)c1` displayed an IC50 of 0.7 µM.

`CCC[C@H](NC(=O)/C(C#N)=C/c1cccc(/C=C(\C#N)C(=O)N[C@@H](CCC)c2ccccc2)n1)c1ccccc1` came in with an IC50 of 1.2 µM.

`COc1ccc(C(CC2CC2)NC(=O)/C(C#N)=C/c2cccc(/C=C(\C#N)C(=O)NC(CC3CC3)c3ccc(OC)cc3)c2)cc1` (racemic) returned an IC50 of 1.2 µM.

Regarding `C[C@H](NC(=O)/C(C#N)=C/c1cccc(/C=C(\C#N)C(=O)N[C@@H](C)c2ccccc2)n1)c1ccccc1`, it took 1.28 µM to reach half-maximal inhibition (IC50).

`Cc1ccc(Cl)c(C=C(C#N)C(=O)NCc2cccc(CNC(=O)C(C#N)=Cc3c(Cl)ccc(C)c3F)c2)c1F` returned an IC50 of 0.6 µM.

`C[C@H](NC(=O)/C(C#N)=C/c1ccc(/C=C(\C#N)C(=O)N[C@@H](C)c2ccccc2)cc1)c1ccccc1` showed an IC50 greater than 5 µM.

`CCCCCCOc1ccc(/C=C(/C#N)C(=O)NCc2cccc(CNC(=O)/C(C#N)=C\c3ccc(OCCCCCC)cc3)c2)cc1` came in with an IC50 of 5 µM.

Turning to `N#C/C(=C\c1cccc(/C=C(\C#N)C(=O)N[C@@H](CO)c2ccccc2)n1)C(=O)N[C@@H](CO)c1ccccc1`, the IC50 was greater than 2 µM.

Compound `N#C/C(=C\C=C\c1ccc(O)c(O)c1)C(=O)NCc1cccc(CNC(=O)/C(C#N)=C/C=C/c2ccc(O)c(O)c2)c1` had an IC50 greater than 5 µM.

`N#C/C(=C/c1c[nH]c2ccccc12)C(=O)NCc1cccc(CNC(=O)/C(C#N)=C\c2c[nH]c3ccccc23)c1` returned an IC50 greater than 5 µM.

Tested on in another experiment: not listed separately
The experiment is described as follows: Cytotoxicity against human MM1S cells at 10 uM after 72 hrs by MTT assay. The following applies: MM1.S. The class given is functional. An outline of the steps:
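MM1.S cells were grown in RPMI 1640 with 10% heat-inactivated FBS and 2 mM glutamine and plated at 20,000 cells per well. They were exposed to a single 10 μM final concentration (DMSO ≤0.1%) or vehicle for 72 h at 37 °C. MTT was added for 2 h, followed by SDS/DMF lysis for 6 h and OD570 reading. Percent growth inhibition was calculated against vehicle.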
In the case of `C[C@H](NC(=O)/C(C#N)=C/c1cccnc1)c1ccccc1`, the inhibition at 10 µM stood at 44%.

`C[C@H](NC(=O)/C(C#N)=C/c1cccs1)c1ccccc1` gave an inhibition at 10 µM of 14%.

As to `CC(C)c1ccc(/C=C(\C#N)C(=O)NCc2ccc(Cl)cc2)cc1`, the inhibition at 10 µM turned out to be 21%.

As for `C[C@H](NC(=O)/C(C#N)=C/c1ccc(C(F)(F)F)cc1)c1ccccc1`, 10 µM produced 63% inhibition.

Turning to `C[C@H](NC(=O)/C(C#N)=C/c1cccc(/C=C(\C#N)C(=O)N[C@@H](C)c2ccccc2)c1)c1ccccc1`, the inhibition at 10 µM is 100%.

For the compound `CCC[C@H](NC(=O)/C(C#N)=C/c1cccc(Br)n1)c1ccccc1`, the inhibition at 10 µM came to 97%.

Take `C[C@H](NC(=O)/C(C#N)=C/c1ccc(-c2ccccc2)cc1)c1ccccc1`: at 10 µM the inhibition was 49%.

In turn, `N#C/C(=C\c1ccccc1)C(=O)N1CCC(C(c2ccccc2)c2ccccc2)CC1` showed an inhibition at 10 µM of 14%.

In turn, `CCCCOc1ccc(/C=C(\C#N)C(=O)N[C@@H](C)c2ccccc2)cc1` came in with an inhibition at 10 µM of 31%.

The compound `COC(=O)c1ccc(/C=C(\C#N)C(=O)N[C@@H](C)c2ccccc2)cc1` displayed an inhibition at 10 µM of 67%.
